Publication PMC9365243 (Chemical Science, 2022)

System: human monocyte-derived macrophages
Assay: Fluorophore uptake, fluorescence microscopy of macrophages
Type: cell-based
Settings: 30 μM, 3 h, 37 °C, fluorescence microscopy (λex 492 nm, λem 518 nm)
Method in brief: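 Human monocyte-derived macrophages were incubated for 3 h with 30 μM free fluorophore or fluorophore-labelled oligopeptide, with DMSO alone as negative control. Cells were then imaged by fluorescence microscopy in the green channel (λex = 492 nm, λem = 518 nm) and in light field to find where the fluorophore sat.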

O=C(O)c1ccc2c(c1)C(=O)OC21c2ccc(O)cc2Oc2cc(O)ccc21 [5-FAM, 5-carboxy-fluorescein]
uptake into cells (fluorophore localization): not able to penetrate the cell membrane
